Series [1] concerns the target Amyloid-beta precursor protein (Homo sapiens) (UniProt P05067). The experiment in a line: Anti-oligomeric activity against Abeta42 (unknown origin) assessed as depletion of the formation of toxic HMW Abeta42 oligomers at 1 uM measured at day 7 to 10 from sample solubilization by capillary electrophoresis assay. Conditions: time 7-10 day. The gist of the method:
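Aβ42 stock diluted to 221 μM in 20 mM sodium phosphate pH 7.4 containing compound (ethanol stocks 1.53 mM). Capillary electrophoresis: BGE 80 mM sodium phosphate pH 7.4, 30 mbar × 3 s hydrodynamic injection, +12 kV, 25 °C, 200 nm detection. Oligomers assigned by effective mobility; HMW oligomer peak quantified semiquantitatively as normalised area %.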

The test system of series [2] is Drosophila. The experiment in a line: Downregulation of SOD1 transcript expression in Spastin Drosophila (Tubulin/Gal4 RNAi DSpast) neurodegenerative model at 10 uM flies raised in compound-enriched food by real-time PCR analysis. It is filed as functional. Put shortly:
(§1)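 Total RNA from 5 third-instar Spastin-RNAi larvae raised on standard or compound-enriched food; Tubulin-Gal4/+ as control line. One-step SYBR RT-qPCR normalised to Rp49 by the 2^−ΔΔCt method. n = 3 experiments; one-way ANOVA, Tukey's test.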
A general note: In qPCR the cycle at which signal appears reflects the starting amount.

Series [3] concerns Microglia. As to the kind of experiment: Antiinflammatory activity against Sprague-Dawley rat microglial cells assessed as inhibition of LPS-induced IL-1 beta production at 1 uM pretreated with compound for 1 hr followed by LPS stimulation for 24 hrs by ELISA. It is filed as functional, cell-based. Particulars: time 25.0 hrs. Put shortly:
(§2)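 Primary cortical rat microglia in DMSO (≤0.1%) or vehicle for 1 h, then 100 ng/mL LPS for 24 h. TNF-α and IL-1β in culture medium by ELISA against standard curves (pg/mL), expressed as % of LPS-stimulated cultures. Mean ± SEM of 3 independent experiments; one-way ANOVA, Holm-Sidak test.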
A general note: An ELISA detects its analyte on a solid surface through an enzyme-linked reagent.

A short description of series [4]: Effect on TNF-alpha release in Sprague-Dawley rat microglial cells at 2.5 uM by ELISA. Particulars: microglia. It is filed as toxicity, cell-based. The gist of the method:
as §2

The test system of series [5] is Drosophila. The experiment in a line: Effect on CAT transcript expression in Spastin Drosophila (Tubulin/Gal4 RNAi DSpast) neurodegenerative model at 10 uM flies raised in compound-enriched food by real-time PCR analysis. It is filed as functional. Put shortly: as §1
For series [6], the system named is SH-SY5Y. As to the kind of experiment: Antioxidant activity in human SH-SY5Y cells assessed as reduction in intracellular ROS formation at 2.5 uM incubated for 24 hrs followed by incubation with t-BuOOH for 30 mins by H2DCF-DA staining based fluorescence analysis. It is filed as functional. Particulars: time 24.5 hrs. Put shortly: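 SH-SY5Y (2×10^4 cells/well) exposed to 2.5 μM for 24 h, loaded with H2DCF-DA 30 min at room temperature, probe removed, then challenged with 50 μM t-BuOOH 30 min at room temperature. Fluorescence ex 485/em 535 nm, expressed as % ROS increase. Three independent experiments; one-way ANOVA with Dunnett's test.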

Series [7] in a line: Toxicity against Drosophila W1118 assessed as proportion of eclosed-flies at 30 uM measured after 72 hrs.
For series [8], the system named is Microglia. The experiment in a line: Antiinflammatory activity against Sprague-Dawley rat microglial cells assessed as downregulation of IL-1 beta mRNA expression at 2.5 uM pretreated with compound for 1 hr followed by LPS stimulation for 6 hrs by real-time PCR analysis. It is filed as functional, cell-based. Particulars: time 7.0 hrs. Put shortly:
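Primary cortical microglia (postnatal day 1 rat pups, shaken off mixed glial cultures, ~97% Iba1-positive). Compound (DMSO ≤0.1%) for 1 h, then 100 ng/mL ultra-pure E. coli LPS for 6 h. QIAzol RNA extraction, SuperScript IV reverse transcription, real-time PCR. Mean ± SEM, n = 3 in triplicate; one-way ANOVA, Holm-Sidak test.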

The subject of series [9] is SH-SY5Y. As to the kind of experiment: Cytotoxicity against human SH-SY5Y cells assessed as decrease in cell viability at >2.5 uM incubated for 24 hrs by MTT assay. It is filed as toxicity, cell-based. The gist of the method:
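SH-SY5Y, 2×10^4 cells/well, grown 24 h then exposed 24 h (1.25–40 μM) at 37 °C, 5% CO2. MTT 0.5 mg/mL in HBSS for 2 h, washed, formazan dissolved in isopropanol, read at 570 nm (reference 690 nm).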
(Formazan colour is commonly taken as a measure of viable cells.)

The structures appear in SMILES notation. Calls of active or inactive are those of the source. The calls are words filed in the database; no cut-off is given here.

Chain of Amyloid-beta precursor protein (Homo sapiens) (P05067 whole entry): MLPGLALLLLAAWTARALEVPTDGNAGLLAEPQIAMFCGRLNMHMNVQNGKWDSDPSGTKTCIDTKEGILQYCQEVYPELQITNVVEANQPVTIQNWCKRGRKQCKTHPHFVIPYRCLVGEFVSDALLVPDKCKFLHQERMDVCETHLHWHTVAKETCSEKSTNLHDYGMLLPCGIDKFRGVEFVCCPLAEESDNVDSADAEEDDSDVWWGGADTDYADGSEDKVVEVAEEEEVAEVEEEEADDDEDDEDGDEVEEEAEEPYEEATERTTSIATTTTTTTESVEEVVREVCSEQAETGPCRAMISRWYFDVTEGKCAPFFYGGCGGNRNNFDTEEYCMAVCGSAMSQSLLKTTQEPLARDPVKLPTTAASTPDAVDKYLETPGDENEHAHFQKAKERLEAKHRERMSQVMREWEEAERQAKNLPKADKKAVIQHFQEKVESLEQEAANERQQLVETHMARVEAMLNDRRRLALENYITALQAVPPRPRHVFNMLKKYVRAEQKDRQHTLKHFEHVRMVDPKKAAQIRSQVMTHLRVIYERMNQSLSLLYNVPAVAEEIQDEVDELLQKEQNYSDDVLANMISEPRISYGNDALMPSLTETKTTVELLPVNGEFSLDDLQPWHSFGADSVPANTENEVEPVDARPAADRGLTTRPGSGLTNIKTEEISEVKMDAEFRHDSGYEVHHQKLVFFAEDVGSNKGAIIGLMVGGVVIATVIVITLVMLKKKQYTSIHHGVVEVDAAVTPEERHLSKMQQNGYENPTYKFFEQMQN

Take `CCCCn1cc(C/C(C(=O)/C=C/c2ccc(OC)cc2)=C(O)\C=C\c2ccc(OC)cc2)nn1`: the outcome (in series [1]; in the series on Microglia [3]; with Microglia [8]) was Active. Further, the inhibition (in general, the share of the control response that was lost under treatment) in the series with Drosophila [2] was “Active”. Besides, the Activity result in series [4] is recorded as “Non-Toxic”; in series [7], 85.461%; in the series on SH-SY5Y [9] it was “Toxic”. The result in the series on Drosophila [5] was inactive. Also, the inhibition at 2.5 µM in the series on SH-SY5Y [6] came out at 18%.
